Results as given in ChEMBL document CHEMBL4330056, “Synthesis and Cytotoxic and Antiviral Profiling of Pyrrolo- and Furo-Fused 7-Deazapurine Ribonucleosides” (J Med Chem, 2018).

Assays:
Type in all cases: ADME, cell-based
Adenosine kinase [1] = molecular target: T1, Adenosine kinase (Homo sapiens, UniProt P55263); experiment: Drug metabolism in human HCT116 cells assessed as ADK-mediated compound phosphorylation level per 5x10^5 cells at 1 umol/L after 3 hrs by UPLC-MS/MS analysis; details: 1 µM
Outline: (§1)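 BJ (normal) and HCT116 (malignant) cells exposed to nucleoside at 1 or 10 μmol/L for 1 or 3 h. Intracellular nucleoside and its monophosphate quantified against synthetic monophosphate standards. Values given as pmol per 5 × 10^5 cells.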

Adenosine kinase [2] = molecular target: T1, Adenosine kinase; experiment: Drug metabolism in human BJ cells assessed as ADK-mediated compound phosphorylation level per 5x10^5 cells at 1 umol/L after 1 hr by UPLC-MS/MS analysis; details: 1 µM; outline: as §1
Adenosine kinase [3] = molecular target: T1, Adenosine kinase; experiment: Drug metabolism in human HCT116 cells assessed as ADK-mediated compound phosphorylation level per 5x10^5 cells at 10 umol/L after 1 hr by UPLC-MS/MS analysis; details: 10 µM; outline: as §1
Adenosine kinase [4] = molecular target: T1, Adenosine kinase; experiment: Drug metabolism in human BJ cells assessed as ADK-mediated compound phosphorylation level per 5x10^5 cells at 10 umol/L after 1 hr by UPLC-MS/MS analysis; details: 10 µM; outline: as §1
Adenosine kinase [5] = molecular target: T1, Adenosine kinase; experiment: Drug metabolism in human BJ cells assessed as ADK-mediated compound phosphorylation level per 5x10^5 cells at 1 umol/L after 3 hrs by UPLC-MS/MS analysis; details: 1 µM; outline: as §1
Adenosine kinase [6] = molecular target: T1, Adenosine kinase; experiment: Drug metabolism in human HCT116 cells assessed as ADK-mediated compound phosphorylation level per 5x10^5 cells at 10 umol/L after 3 hrs by UPLC-MS/MS analysis; details: 10 µM; outline: as §1
Adenosine kinase [7] = molecular target: T1, Adenosine kinase; experiment: Drug metabolism in human HCT116 cells assessed as ADK-mediated compound phosphorylation level per 5x10^5 cells at 1 umol/L after 1 hr by UPLC-MS/MS analysis; details: 1 µM; outline: as §1
Adenosine kinase [8] = molecular target: T1, Adenosine kinase; experiment: Drug metabolism in human BJ cells assessed as ADK-mediated compound phosphorylation level per 5x10^5 cells at 10 umol/L after 3 hrs by UPLC-MS/MS analysis; details: 10 µM; outline: as §1

T1 sequence (P55263 whole entry): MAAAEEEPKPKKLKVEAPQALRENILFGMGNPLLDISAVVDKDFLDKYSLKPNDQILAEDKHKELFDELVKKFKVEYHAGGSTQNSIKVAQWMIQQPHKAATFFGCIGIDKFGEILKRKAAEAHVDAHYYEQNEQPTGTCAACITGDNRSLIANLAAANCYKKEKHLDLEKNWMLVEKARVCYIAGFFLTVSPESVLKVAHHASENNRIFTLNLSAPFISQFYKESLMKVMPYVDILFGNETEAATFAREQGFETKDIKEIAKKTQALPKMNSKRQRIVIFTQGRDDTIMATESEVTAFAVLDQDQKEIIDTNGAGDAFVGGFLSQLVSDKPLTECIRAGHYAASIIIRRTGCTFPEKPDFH

Drug metabolism (Adenosine kinase [1]): 1079.19 pmol
Drug metabolism (Adenosine kinase [2]): 220.92 pmol
Drug metabolism (Adenosine kinase [3]): 8868.83 pmol
Drug metabolism (Adenosine kinase [4]): 1531.57 pmol
Drug metabolism (Adenosine kinase [5]): 332.63 pmol
Drug metabolism (Adenosine kinase [6]): 12049.83 pmol
Drug metabolism (Adenosine kinase [7]): 466.96 pmol
Drug metabolism (Adenosine kinase [8]): 5041.67 pmol
SMILES: Cc1ncnc2c1c1c(ccn1C)n2[C@@H]1O[C@H](COP(=O)([O-])O)[C@@H](O)[C@H]1O.[Na+]
